CendR NRP1 mod: modulators of CendR peptide binding to human neuropilin-1 | FAM-RPARPAR peptide binding to NRP-1, fluorescence polarization | inhibition, % at 25 µM | AID 602438 | O14786 | actives 0.85% (n = 360,000);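 active = inhibition or corrected inhibition above about 18%, plus a signal ratio from 0.5 to 1.5, limit read from the data, passing the limit was not always enough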
ASAP1 GAP inh: blocks human ASAP1-stimulated Arf1 GTP hydrolysis | inhibition, % at 16.5 µM | actives 0.19% (n = 360,000) | GDP FP detection; in the data active = inhibition above about 25%
Target sequence (Q9ULH1 325-724 limits assumed): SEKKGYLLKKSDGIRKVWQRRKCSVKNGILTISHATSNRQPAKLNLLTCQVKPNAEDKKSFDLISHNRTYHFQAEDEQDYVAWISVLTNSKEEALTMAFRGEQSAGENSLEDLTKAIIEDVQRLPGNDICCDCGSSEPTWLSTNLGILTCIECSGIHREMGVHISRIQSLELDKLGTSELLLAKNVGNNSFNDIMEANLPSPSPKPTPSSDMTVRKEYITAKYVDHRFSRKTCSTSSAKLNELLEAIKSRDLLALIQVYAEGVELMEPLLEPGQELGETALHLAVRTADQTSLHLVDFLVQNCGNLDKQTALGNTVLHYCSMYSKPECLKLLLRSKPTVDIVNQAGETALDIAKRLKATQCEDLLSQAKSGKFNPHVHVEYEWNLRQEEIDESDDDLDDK
Exocytosis inh: blocks lytic granule exocytosis; actives 0.66% (n = 360,000); TALL-104 LAMP-1 surface exposure, flow cytometry; cells stimulated with thapsigargin and PMA; inhibition, % at 10 µM;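 active = inhibition above about 55%, limit read from the data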
ARFGAP1 inhibitor: inhibitors of rat ARFGAP1; Arfgap1-stimulated ARF1 GTP hydrolysis, GDP FP detection; inhibition, % at 16.5 µM; actives 0.26% (n = 360,000); Q62848;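 active = inhibition above a per-plate limit, mean inhibition of low control wells plus 3 SD, cut at about 25% in these data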
Target sequence (Q62848 1-136 limits assumed): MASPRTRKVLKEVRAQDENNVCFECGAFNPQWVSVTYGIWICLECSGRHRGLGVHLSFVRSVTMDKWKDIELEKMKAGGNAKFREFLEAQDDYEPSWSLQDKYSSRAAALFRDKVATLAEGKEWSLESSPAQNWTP
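Repeats: one replicate per compound; assay system: rat Arfgap1 catalytic domain, aa 1-136; times: enzyme reaction 120 min at 25 °C after 20 min preincubation; detection: FP of antibody-bound GDP Alexa 633 tracer, ex 620/em 688 nm; benchmarks: high control wells lacking Arfgap1, low control full reaction with DMSO; reagent: human ARF1(Δ1-17)-GTP substrate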
V-ATPase pHluor: yeast V-ATPase proton transport regulation by pHLuorin. response, % at 10 µM. S. cerevisiae, pHLuorin cytosolic pH fluorescence. actives 0.37% (n = 350,000). AID 504577; in the data active = response mostly above about 7.3%, no sharp cut-off; inactive = mostly below about 5.4%; note: actives read high
Large screens that a line does not name were inactive; ! = not confirmed by another sample. Sampled rows, rich in hits. Any-hit rate of the full collection: about 2.2%.

CCO[C@H]1OC(C(=O)NC2CC2)=C[C@@H](c2ccccc2)[C@@H]1CCCO	CendR NRP1 mod 26.1
COc1ccc(OC)c(-c2cc(C(=O)N3CCN(c4ccccc4)CC3)no2)c1	V-ATPase pHluor 18
Cc1ccc(-n2c(SCC(=O)NC3CCS(=O)(=O)C3)nc3ccccc3c2=O)c(C)c1 (centres undefined)	none
O=C1C(CO)C(CO)C(CO)C1CO (centres undefined)	Exocytosis inh 69
Cc1cc(C)c2c(=O)n(CC(=O)Nc3ccc(Cl)cc3)sc2n1	none
CCNC(=O)C1(C)CCN(C(=O)c2ccc(OC)cc2OC)C1 (centres undefined)	none (no result: V-ATPase pHluor)
CCOC(=O)C(=NO)C1=CSC2=NNC(C)(C)N12	none
Cc1c(CC(=O)O)c(=O)oc2cc(OCc3ccc(F)cc3Cl)ccc12	CendR NRP1 mod 51
N#CC(c1ccc([N+](=O)[O-])cc1)C(CC(=O)c1ccccc1)c1ccccc1 (centres undefined)	CendR NRP1 mod 28
Cc1cc(C(=O)N2CCC2(C)C(=O)Nc2cccc3c2CCCC3)nn1C (centres undefined)	none (no result: V-ATPase pHluor)
O=C(CBr)Nc1c2c(nn1-c1ccccc1)CSC2	V-ATPase pHluor 11
O=C(O)c1ccccc1CSc1ccccn1	CendR NRP1 mod 40
NS(=O)(=O)c1cc(C(=O)NNC(=O)c2ccc3c(c2)OCO3)ccc1Cl	CendR NRP1 mod 28
Cn1nc(C(F)(F)F)c(C#N)c1N1CCN(c2cccc(C(F)(F)F)c2)CC1	CendR NRP1 mod 39
CC(SC#N)C(=O)C12CC3CC(CC(C3)C1)C2 (centres undefined)	none
CCOC(=O)Cn1c(=NC(=O)c2ccc([N+](=O)[O-])s2)sc2ccccc21	CendR NRP1 mod 56
COc1cccc(NCc2cc(=O)oc3cc(-c4ccccc4)c(O)cc23)c1	V-ATPase pHluor 21
COc1ccccc1-c1nnc(SCC(=O)NC2CCS(=O)(=O)C2)n1N (centres undefined)	CendR NRP1 mod 22
CN(C)CCCN(C(=O)c1cc(-c2cccs2)nc2ccccc12)c1nc2c(F)cccc2s1	none
Oc1c(Cl)cc(Cl)cc1/C=N/Nc1ncc(Br)cn1	CendR NRP1 mod 38
Cc1ccccc1-c1noc(-c2ccccc2C(=O)N2CCCC2)n1	CendR NRP1 mod 20
CCN(C[C@H]1N[C@@](Cc2ccccc2)(C(=O)OC)[C@H]2C(=O)N(C)C(=O)[C@@H]12)S(=O)(=O)c1ccc(-c2ccccc2)cc1	none
O=c1c2c3c(sc2ncn1/N=C/c1ccc([N+](=O)[O-])o1)CCCC3	Exocytosis inh 83
CCOC(=O)C(NC(=O)CCl)(Nc1sc(C)c(CC)c1C#N)C(F)(F)F (centres undefined)	none
CCOC(=O)C1=C(COC(=O)COc2cc(C)ccc2C)NC(=O)NC1C (centres undefined)	none
Nc1nc2c(C(=O)N3CCCC3)nnn2c2ccccc12	none (no result: CendR NRP1 mod, Exocytosis inh, V-ATPase pHluor)
O=C1N(Cc2ccccc2)c2ccccc2OC1(F)F	none (no result: V-ATPase pHluor)
C(=N\N1CCN(Cc2ccccc2)CC1)/c1ccccc1	none
CCOC(=O)N1CCN(C(=O)C(CC(C)C)NS(=O)(=O)c2ccc(C)cc2)CC1 (centres undefined)	CendR NRP1 mod 22
O=[N+]([O-])c1cccc(C=Nc2cc3c(cc2Br)OCCO3)c1	CendR NRP1 mod 27
CC(=O)c1cccc(N(C(=O)CNC(=O)c2ccco2)C(C(=O)NCC2CCCO2)c2ccccc2)c1 (centres undefined)	none
O=C(CCn1cncn1)N1CCCC(N2CCN(c3ccc(F)cc3)CC2)C1 (centres undefined)	CendR NRP1 mod 24.7
CC(C)[C@H](NC(=O)c1ccccc1F)C(=O)OCC(=O)NC1CC1	V-ATPase pHluor 20
c1ccc2c3n(nc2c1)CCCO3	CendR NRP1 mod 32
CC(C)C(=O)Nc1ccccc1C(=O)N/N=C/c1ccc([N+](=O)[O-])cc1	none
CC1CN(C(=O)CCNC(=O)c2ccc(Cl)cc2)CC(C)O1 (centres undefined)	none
Cc1cc2cc(CNC(=O)c3ccc(S(=O)(=O)N4CCOCC4)cc3)ccc2n1C	CendR NRP1 mod 28
COc1cccc(N2C(=O)Nc3ccc(Br)cc3C2(O)C(=O)NCCN(C)C)c1 (centres undefined)	none
COc1ccc(C2CC(=O)C(c3ccc(Cl)cc3)=CN2Cc2ccccc2)cc1 (centres undefined)	none (no result: CendR NRP1 mod, Exocytosis inh, V-ATPase pHluor)
O=C(NC(=S)N1CCCC1)c1ccc(Cl)cc1	CendR NRP1 mod 30
O=C(Nc1ccc(N2CCOCC2)cc1)c1ccc(Cl)c(S(=O)(=O)N2CCCC2)c1	none
COc1ccc(C(O)c2nc(-c3cc(F)cc(F)c3)cs2)cc1 (centres undefined)	CendR NRP1 mod 40 (no result: V-ATPase pHluor)
CC1=NOC(=O)/C1=C\c1ccc(-c2cc(Cl)ccc2Cl)o1	Exocytosis inh 74
Cc1c(CC(=O)N2CCN(C(=O)C3COc4ccccc4O3)CC2)c(=O)oc2cc(O)ccc12 (centres undefined)	CendR NRP1 mod 71.6
CCCc1cc(=O)oc2cc(OCc3nn[nH]n3)ccc12	none
CC(c1ccc(Cl)cc1)N(CCN(C)C)c1ccccn1 (centres undefined)	none (no result: CendR NRP1 mod, Exocytosis inh, V-ATPase pHluor)
CNC(=S)N(C)/N=C1/C(=O)N(Cc2c(Cl)cccc2Cl)c2ccccc21	none
CCNS(=O)(=O)c1ccc(CCC(=O)O)cc1	CendR NRP1 mod 26
O=C(Nc1ccc(Br)cc1)C1CCN(C(=O)c2ccco2)CC1	none
COc1ccc(N2C(=O)C3C(C2=O)C3(c2ccccc2)c2ccccc2)cc1 (centres undefined)	none
CC(C)(C)C(=O)N1CCN(c2ncccc2C(F)(F)F)CC1	none
O=[N+]([O-])c1ccc(S(=O)Cc2ccccc2)c([N+](=O)[O-])c1 (centres undefined)	V-ATPase pHluor 22.4
CSc1nc(O)c(/C=C2\C=Nc3ccccc32)[nH]1	none
Cc1ccc(N2C(=O)C(Cl)=C(NCc3ccccc3)C2=O)c(C)c1	CendR NRP1 mod 21
CC(=O)Nc1ccc(S(=O)(=O)N2CCN(c3ccc(C)c(Cl)c3)CC2)cc1	V-ATPase pHluor 17
Nc1ncnc2c1ncn2[C@@H]1O[C@H](C(=O)N2CCN(Cc3ccccn3)CC2)[C@@H](O)[C@H]1O	none (no result: ASAP1 GAP inh, ARFGAP1 inhibitor, V-ATPase pHluor)
O=C(NCCN1CCOCC1)c1ccc2c(c1)N(Cc1c(F)cccc1Cl)C(=O)c1ccccc1S2	none
COc1cccc(-n2cc(CNCc3cn(C)nc3-c3ccccc3F)cn2)c1	V-ATPase pHluor 14
Cc1ccc(N(CC(=O)NC(C)(C)C)C(=O)CCC(=O)Nc2ccccn2)cc1	none
COc1cccc(/C=N/NC(=O)c2[nH]nc3c2CCc2ccccc2-3)c1	Exocytosis inh 81
O=c1cc(CO)oc(C(Nc2ccccn2)c2ccccc2Cl)c1O (centres undefined)	CendR NRP1 mod 26
CC(=O)N1CCN(C(=O)c2cccc(S(=O)(=O)N3c4ccccc4CC3C)c2)CC1 (centres undefined)	none
COC(=O)c1cc2c(c3c4cc(OC)ccc4n(S(=O)(=O)c4ccc(C)cc4)c13)C(=O)N(C)C2	none (no result: CendR NRP1 mod, Exocytosis inh, V-ATPase pHluor)

Source: PubChem BioAssay
